Laboratory results as given in ChEMBL document CHEMBL5032497, “Rational Alteration of Pharmacokinetics of Chiral Fluorinated and Deuterated Derivatives of Emixustat for Retinal Therapy” (J Med Chem, 2021).

Target: Retinoid isomerohydrolase (Bos taurus, UniProt Q28175)
Test: Inhibition of RPE65 in bovine retinal pigment epithelium microsomes assessed as decrease of 11-cis-retinol using trans-retinol measured after 1 hr by normal phase HPLC analysis
Design: species or system Retina, Microsome
Details: not given; call rule not given here

Retinoid isomerohydrolase, sequence (Q28175 whole entry): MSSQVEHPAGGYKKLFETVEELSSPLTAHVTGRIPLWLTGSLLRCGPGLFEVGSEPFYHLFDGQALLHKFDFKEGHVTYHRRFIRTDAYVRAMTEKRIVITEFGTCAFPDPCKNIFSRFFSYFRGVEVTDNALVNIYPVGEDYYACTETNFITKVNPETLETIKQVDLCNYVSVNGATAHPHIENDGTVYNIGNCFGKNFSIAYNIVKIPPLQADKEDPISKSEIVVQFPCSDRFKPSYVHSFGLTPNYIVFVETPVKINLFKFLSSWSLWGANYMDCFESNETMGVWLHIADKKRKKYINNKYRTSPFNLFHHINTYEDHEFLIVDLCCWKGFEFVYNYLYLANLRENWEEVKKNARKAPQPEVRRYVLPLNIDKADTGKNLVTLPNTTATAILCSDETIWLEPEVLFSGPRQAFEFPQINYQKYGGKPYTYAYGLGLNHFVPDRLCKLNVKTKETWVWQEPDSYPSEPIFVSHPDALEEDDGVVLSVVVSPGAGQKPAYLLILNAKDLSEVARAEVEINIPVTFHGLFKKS

Row | IC50 | SMILES
1 | 287 nM | CCCC(CCC)COc1cccc(C(O)CCN)c1F (racemic)
2 | 295 nM | CCCC(CCC)COc1cc(F)cc(C(O)CCN)c1 (racemic; 25)
3 | 184 nM | CCCC(CCC)COc1cc(F)cc(C(O)CCN)c1 (racemic; 26)
4 | 157 nM | CCCC(CCC)COc1ccc(F)c(C(O)CCN)c1 (racemic; 27)
5 | 132 nM | CCCC(CCC)COc1ccc(F)c(C(O)CCN)c1 (racemic; 28)

System: not listed separately
Test: Drug distribution in wild type BL/6J mouse eyes measured at 380 nM, IP administered single dose per eye after 3 hrs by LC-MS/MS electrospray ionization fragmentation spectra method
Format: ADME, tissue-based
Details: in vivo, 0.38 µM
How it was run: (§1)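 Eight-week-old BL/6J mice got one i.p. dose of 380 nmol in 50 μL DMSO and were sacrificed at 3 h, 1 day or 7 days. Both eyes were homogenized in acetonitrile, and the extract was dried and reconstituted in 50% methanol/water. Analysis was by C18 LC-MS/MS with ESI and a formic acid/acetonitrile gradient.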

Row | Drug uptake | SMILES
6 | 176 pmol | NCCC(O)c1cccc(OCC2CCC(F)(F)CC2)c1 (centres undefined)
7 | Not Active | CCCC(CCC)COc1cc([C@H](O)CCN)ccc1F
8 | Not Active | NCCC(O)c1ccc(F)c(OCC2CCCCC2)c1 (centres undefined)

System: not listed separately
Test: Drug distribution in wild type BL/6J mouse eyes measured at 380 nM, IP administered single dose per eye after 7 days by LC-MS/MS electrospray ionization fragmentation spectra method
Format: ADME, tissue-based
Details: in vivo, 168 h, 0.38 µM, time 7 day
How it was run: as §1, with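 “gradient. The transition monitored was water loss (−18 Da), or −47 Da for one analog.” for “gradient.”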

Row | Drug uptake | SMILES
9 | 21 pmol | NCCC(O)c1cccc(OCC2CCC(F)(F)CC2)c1 (centres undefined)
